Laboratory results reported in ChEMBL document CHEMBL2390836, “Synthesis and antitumor activities of naturally occurring oleanolic acid triterpenoid saponins and their derivatives” (Eur J Med Chem, 2013).
pIC50: −log10 of the molar value.

Assays:
Assay type in all cases: functional, cell-based
A549 = assay: Cytotoxicity against human A549 cells after 72 hrs by sulforhodamine B assay; conditions: A549, 72 h
In short: (§1)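 Cells seeded in 96-well plates and exposed in triplicate to a concentration gradient at 37 °C for 72 h. Total protein staining with sulforhodamine B was the read-out. IC50 was calculated by the Logit method from at least three independent experiments.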

HL-60 = assay: Cytotoxicity against human HL60 cells after 72 hrs by MTT assay; conditions: HL-60, 72 h
In short: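 HL-60 human promyelocytic leukemia cells were plated in 96 wells and treated in triplicate with graded concentrations at 37 °C for 72 h. Viability was read by MTT reduction. IC50 was obtained by the Logit method from at least three independent experiments.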

A-375 = assay: Cytotoxicity against human A375 cells after 72 hrs by sulforhodamine B assay; conditions: A-375, 72 h; in short: as §1

Compound	pIC50 (A549)	pIC50 (HL-60)	pIC50 (A-375)
C[C@@H]1O[C@@H](O[C@@H]2[C@@H](O)[C@H](C)O[C@@H](O[C@H]3[C@H](O[C@H]4CC[C@]5(C)[C@H]6CC=C7[C@@H]8CC(C)(C)CC[C@]8(C(=O)O)CC[C@@]7(C)[C@]6(C)CC[C@H]5C4(C)C)OC[C@@H](O)[C@@H]3O)[C@@H]2O)[C@H](O)[C@H](O)[C@H]1O	4.79	5.03	5.08
C[C@@H]1O[C@@H](O[C@H]2[C@H](O[C@H]3CC[C@]4(C)[C@H]5CC=C6[C@@H]7CC(C)(C)CC[C@]7(C(=O)O)CC[C@@]6(C)[C@]5(C)CC[C@H]4C3(C)C)OC[C@@H](O)[C@@H]2O)[C@H](O)[C@H](O)[C@H]1O	4.97	5.44	5.30
C[C@@H]1O[C@@H](O[C@H]2[C@@H](O[C@H]3CC[C@]4(C)[C@H]5CC=C6[C@@H]7CC(C)(C)CC[C@]7(C(=O)O)CC[C@@]6(C)[C@]5(C)CC[C@H]4C3(C)C)OC[C@H](O)[C@@H]2O)[C@H](O)[C@H](O)[C@H]1O	< 4.70	< 4.70	< 4.70
C[C@@H]1O[C@@H](O[C@H]2[C@H](O[C@H]3CC[C@]4(C)[C@H]5CC=C6[C@@H]7CC(C)(C)CC[C@]7(C(=O)O)CC[C@@]6(C)[C@]5(C)CC[C@H]4C3(C)C)O[C@H](CO)[C@H](O)[C@@H]2O)[C@H](O)[C@H](O)[C@H]1O	4.91	5.60	5.29
C[C@@H]1O[C@@H](O[C@H]2[C@@H](O)[C@@H](CO)O[C@@H](O[C@H]3CC[C@]4(C)[C@H]5CC=C6[C@@H]7CC(C)(C)CC[C@]7(C(=O)O)CC[C@@]6(C)[C@]5(C)CC[C@H]4C3(C)C)[C@@H]2O)[C@H](O)[C@H](O)[C@H]1O	4.82	< 4.70	4.81
C[C@@H]1O[C@@H](O[C@H]2[C@H]3OC(c4ccccc4)OC[C@H]3O[C@@H](O[C@H]3CC[C@]4(C)[C@H]5CC=C6[C@@H]7CC(C)(C)CC[C@]7(C(=O)O)CC[C@@]6(C)[C@]5(C)CC[C@H]4C3(C)C)[C@@H]2O[C@@H]2O[C@@H](C)[C@H](O)[C@@H](O)[C@H]2O)[C@H](O)[C@H](O)[C@H]1O (some centres undefined)	< 4.70	< 4.70	< 4.70
C[C@@H]1O[C@@H](O[C@H]2[C@H](O[C@H]3CC[C@]4(C)[C@H]5CC=C6[C@@H]7CC(C)(C)CC[C@]7(C(=O)O)CC[C@@]6(C)[C@]5(C)CC[C@H]4C3(C)C)O[C@H](CO)[C@@H](O)[C@@H]2O)[C@H](O)[C@H](O)[C@H]1O	4.63	4.89	4.94
C[C@@H]1O[C@@H](O[C@@H]2[C@@H](O)[C@H](O[C@H]3CC[C@]4(C)[C@H]5CC=C6[C@@H]7CC(C)(C)CC[C@]7(C(=O)O)CC[C@@]6(C)[C@]5(C)CC[C@H]4C3(C)C)O[C@H](CO)[C@H]2O)[C@H](O)[C@H](O)[C@H]1O	< 4.70	< 4.70	< 4.70
C[C@@H]1O[C@@H](O[C@H]2[C@H](O[C@H]3CC[C@]4(C)[C@H]5CC=C6[C@@H]7CC(C)(C)CC[C@]7(C(=O)O)CC[C@@]6(C)[C@]5(C)CC[C@H]4C3(C)C)O[C@H](CO)[C@@H](O)[C@@H]2O[C@@H]2O[C@@H](C)[C@H](O)[C@@H](O)[C@H]2O)[C@H](O)[C@H](O)[C@H]1O	< 4.70	< 4.70	< 4.70
C[C@@H]1O[C@@H](O[C@H]2[C@H](O[C@H]3CC[C@]4(C)[C@H]5CC=C6[C@@H]7CC(C)(C)CC[C@]7(C(=O)O[C@@H]7O[C@H](CO[C@@H]8O[C@H](CO)[C@@H](O[C@@H]9O[C@@H](C)[C@H](O)[C@@H](O)[C@H]9O)[C@H](O)[C@H]8O)[C@@H](O)[C@H](O)[C@H]7O)CC[C@@]6(C)[C@]5(C)CC[C@H]4C3(C)C)OC[C@@H](O)[C@@H]2O)[C@H](O)[C@H](O)[C@H]1O	4.98	5.49	5.14
C[C@@H]1O[C@@H](O[C@H]2[C@H](O)[C@@H](O)[C@H](OC[C@H]3O[C@@H](OC(=O)[C@]45CCC(C)(C)C[C@H]4C4=CC[C@@H]6[C@@]7(C)CC[C@H](O[C@@H]8OC[C@@H](O)[C@H](O)[C@H]8O)C(C)(C)[C@@H]7CC[C@@]6(C)[C@]4(C)CC5)[C@H](O)[C@@H](O)[C@@H]3O)O[C@@H]2CO)[C@H](O)[C@H](O)[C@H]1O	4.92	5.24	4.87
C[C@@H]1O[C@@H](O[C@H]2[C@H](O[C@H]3CC[C@]4(C)[C@H]5CC=C6[C@@H]7CC(C)(C)CC[C@]7(C(=O)O)CC[C@@]6(C)[C@]5(C)CC[C@H]4C3(C)C)OC[C@@H](O)[C@@H]2O)[C@H](O)[C@H](O[C@@H]2O[C@H](CO)[C@@H](O)[C@H](O)[C@H]2O)[C@H]1O	4.83	5.34	5.26
C[C@@H]1O[C@H](O[C@H]2[C@H](O[C@H]3CC[C@]4(C)[C@H]5CC=C6[C@@H]7CC(C)(C)CC[C@]7(C(=O)O)CC[C@@]6(C)[C@]5(C)CC[C@H]4C3(C)C)OC[C@H](O)[C@@H]2O)[C@H](O)[C@H](O)[C@H]1O	4.76	5.38	5.11
C[C@@H]1O[C@@H](O[C@H]2[C@H](O[C@H]3CC[C@]4(C)[C@H]5CC=C6[C@@H]7CC(C)(C)CC[C@]7(C(=O)O)CC[C@@]6(C)[C@]5(C)CC[C@H]4C3(C)C)OC[C@H](O)[C@@H]2O)[C@H](O)[C@H](O[C@@H]2OC[C@@H](O)[C@H](O)[C@H]2O)[C@H]1O	4.81	5.47	5.05
C[C@@H]1O[C@@H](O[C@H]2[C@H](O[C@H]3CC[C@]4(C)[C@H]5CC=C6[C@@H]7CC(C)(C)CC[C@]7(C(=O)O)CC[C@@]6(C)[C@]5(C)CC[C@H]4C3(C)C)OC[C@@H](O)[C@@H]2O)[C@H](O)[C@H](O[C@@H]2OC[C@@H](O)[C@H](O)[C@H]2O)[C@H]1O	4.94	5.35	5.20
C[C@@H]1O[C@@H](O[C@H]2[C@H](O[C@H]3CC[C@]4(C)[C@H]5CC=C6[C@@H]7CC(C)(C)CC[C@]7(C(=O)O)CC[C@@]6(C)[C@]5(C)CC[C@H]4C3(C)C)OC[C@@H](O)[C@@H]2O)[C@H](O)[C@H](O[C@@H]2O[C@H](CO)[C@@H](O[C@@H]3O[C@H](CO)[C@@H](O)[C@H](O)[C@H]3O)[C@H](O)[C@H]2O)[C@H]1O	5.11	5.60	5.21
C[C@@H]1O[C@@H](O[C@H]2[C@H](O[C@H]3CC[C@]4(C)[C@H]5CC=C6[C@@H]7CC(C)(C)CC[C@]7(C(=O)O[C@@H]7O[C@H](CO[C@@H]8O[C@H](CO)[C@@H](O)[C@H](O)[C@H]8O)[C@@H](O)[C@H](O)[C@H]7O)CC[C@@]6(C)[C@]5(C)CC[C@H]4C3(C)C)OC[C@@H](O)[C@@H]2O)[C@H](O)[C@H](O[C@@H]2O[C@H](CO)[C@@H](O[C@@H]3O[C@H](CO)[C@@H](O)[C@H](O)[C@H]3O)[C@H](O)[C@H]2O)[C@H]1O	< 4.70	< 4.70	< 4.70
C[C@@H]1O[C@@H](O[C@H]2[C@H](O[C@H]3CC[C@]4(C)[C@H]5CC=C6[C@@H]7CC(C)(C)CC[C@]7(C(=O)O)CC[C@@]6(C)[C@]5(C)CC[C@H]4C3(C)C)OC[C@H](O)[C@@H]2O)[C@H](O)[C@H](O[C@@H]2O[C@H](CO)[C@@H](O[C@@H]3O[C@H](CO)[C@@H](O)[C@H](O)[C@H]3O)[C@H](O)[C@H]2O)[C@H]1O	5.10	5.46	5.23
C[C@@H]1O[C@@H](O[C@H]2[C@H](O[C@H]3CC[C@]4(C)[C@H]5CC=C6[C@@H]7CC(C)(C)CC[C@]7(C(=O)O)CC[C@@]6(C)[C@]5(C)CC[C@H]4C3(C)C)OC[C@H](O)[C@@H]2O)[C@H](O)[C@H](O[C@@H]2O[C@H](CO)[C@@H](O)[C@H](O)[C@H]2O)[C@H]1O	4.78	5.21	4.92
C[C@@H]1O[C@@H](O[C@H]2[C@H](O[C@H]3CC[C@]4(C)[C@H]5CC=C6[C@@H]7CC(C)(C)CC[C@]7(C(=O)O)CC[C@@]6(C)[C@]5(C)CC[C@H]4C3(C)C)OC[C@H](O)[C@@H]2O)[C@H](O)[C@H](O)[C@H]1O	4.80	5.04	5.08
C[C@@H]1O[C@@H](O[C@H]2[C@H](O[C@H]3CC[C@]4(C)[C@H]5CC=C6[C@@H]7CC(C)(C)CC[C@]7(C(=O)O)CC[C@@]6(C)[C@]5(C)CC[C@H]4C3(C)C)OC[C@H](O)[C@@H]2O)[C@H](O)[C@H](O[C@@H]2OC[C@@H](O[C@@H]3O[C@H](CO)[C@@H](O)[C@H](O)[C@H]3O)[C@H](O)[C@H]2O)[C@H]1O	< 4.70	5.38	4.66
CC1(C)CC[C@]2(C(=O)O)CC[C@]3(C)C(=CC[C@@H]4[C@@]5(C)CC[C@H](O[C@@H]6O[C@H](CO)[C@H](O)[C@H](O)[C@H]6O[C@@H]6O[C@H](CO)[C@@H](O)[C@H](O)[C@H]6O)C(C)(C)[C@@H]5CC[C@]43C)[C@@H]2C1	4.75	5.00	5.01
C[C@@H]1O[C@@H](O[C@H]2[C@H](O[C@H]3CC[C@]4(C)[C@H]5CC=C6[C@@H]7CC(C)(C)CC[C@]7(C(=O)O)CC[C@@]6(C)[C@]5(C)CC[C@H]4C3(C)C)OC[C@H](O[C@@H]3O[C@H](CO)[C@@H](O)[C@H](O)[C@H]3O)[C@@H]2O)[C@H](O)[C@H](O[C@@H]2O[C@H](CO)[C@@H](O[C@@H]3O[C@H](CO)[C@@H](O)[C@H](O)[C@H]3O)[C@H](O)[C@H]2O)[C@H]1O	5.21	5.51	5.46
